Most compounds without a hit are left out; they make up all but 1.8% or so of the library.
mABHD4 FP – inhibitors of mouse ABHD4. Q8VD66. purified mABHD4, FP-Rh probe fluorescence polarization. inhibition, % at 8.92 µM. 370,000 compounds, 0.54% hits. AID 720543;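 active = inhibition exceeding the mean over every tested compound plus 3 SD, cut at about 30% in these data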
Target sequence (Q8VD66 whole entry, looked up): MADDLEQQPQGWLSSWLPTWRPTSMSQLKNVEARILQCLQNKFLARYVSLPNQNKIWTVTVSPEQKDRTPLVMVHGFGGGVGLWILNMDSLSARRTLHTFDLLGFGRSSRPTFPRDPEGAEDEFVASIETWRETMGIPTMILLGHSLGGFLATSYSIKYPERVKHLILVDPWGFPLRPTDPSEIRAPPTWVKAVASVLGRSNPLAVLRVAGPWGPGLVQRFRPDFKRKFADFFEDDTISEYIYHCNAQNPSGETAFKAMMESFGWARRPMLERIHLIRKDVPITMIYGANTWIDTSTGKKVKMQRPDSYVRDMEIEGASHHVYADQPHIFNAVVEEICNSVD
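Assay system: mABHD4 protein; medium: HEPES pH 7.0, NaCl, Pluronic buffer; dosing: 8.92 µM, single dose; schedule: 45 min + 60 min at 25 °C; signal: FP readout, ex 525 nm / em 598 nm; read-out: normalized percent inhibition of probe labeling; repeats: single replicate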
ARNT-TACC3 inh – ARNT/TACC3 interaction disruption. AlphaScreen His-ARNT PAS-B/GST-TACC3 binding, luminescence; TACC3 fragment carries E629A point mutation. inhibition, % at 9.99 µM. Q9Y6A5. 390,000 compounds, 0.66% hits. AID 623870;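 active = mean inhibition of replicates at least 50% and at least half of replicates each reaching 50%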
SIAE inh – human SIAE inhibition, primary screen; AID 1053197; inhibition, % at 9.66 µM; SIAE FP-Rh probe binding, fluorescence polarization; Q9HAT2; 370,000 compounds, 0.69% hits;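 active = inhibition above a cutoff: mean of compounds within the control limits plus 3 SD of those, cut at about 17% in these data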
TCR-CD3 inh – human TCR-CD3 binding inhibition | TAMRA-labeled TCR probe fluorescence, biochemical | 360,000 compounds, 0.37% hits | inhibition, % at 9.4 µM;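 note: recombinant mutant TCR 2C K166C tagged with TAMRA read by polarization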
HTRA1 inh – HTRA1 (human) protease inhibition | inhibition, % at 5.96 µM | AID 504803 | 340,000 compounds, 0.5% hits | Q92743 | recombinant HTRA1, FP-rhodamine activity-based probe, fluorescence polarization; in the data active = inhibition above about 36%
HTRA1 conf – HTRA1 (human) inhibition, confirmation; inhibition, % at 5.96 µM; AID 540248; recombinant HTRA1, FP-rhodamine activity-based probe, fluorescence polarization; 1,600 compounds, 66% hits; shares compounds with HTRA1 inh;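 active = mean inhibition over three repeats above a set limit taken from the earlier primary screen, cut at about 37% in these data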;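 note: inhibitors block probe binding so polarization drops and inhibition rises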
BSA probe FL – interferes with TAMRA-BSA probe, flagging TCR-CD3 hits. 1,200 compounds, 10% hits. shares compounds with TCR-CD3 inh. TAMRA-labeled BSA probe fluorescence counterscreen. inhibition, % at 9.4 µM; in the data active = inhibition above about 23%
TCR-CD3 inh conf – confirmation of human TCR-CD3 interaction inhibitors. shares compounds with TCR-CD3 inh. TAMRA-labeled TCR probe fluorescence binding assay. inhibition, % at 9.4 µM. 1,200 compounds, 48% hits
mABHD4 conf – confirmation of mouse ABHD4 inhibitors. shares compounds with mABHD4 FP. purified mABHD4, FP-Rh probe fluorescence polarization. inhibition, % at 8.92 µM. 1,800 compounds, 55% hits. AID 720658;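 active = mean inhibition across replicates above the hit cutoff set in the primary screen, cut at about 30% in these data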
Hits are given with their value; ! = not confirmed by another sample. Cut-off read from the data, not from the text of the source, unless noted: active = inhibition above about 19%; inactive = the rest.

What do the screens show for `O=c1cc2c(=O)oc3cc(O)c(O)oc3c2c(O)c1O`?
mABHD4 FP: 42; ARNT-TACC3 inh: 13; SIAE inh: inactive; TCR-CD3 inh: 26; HTRA1 inh: 47; HTRA1 conf: 38; BSA probe FL: inactive; TCR-CD3 inh conf: 19; mABHD4 conf: 34

What do the screens show for `NC(=S)NNc1cccc2cccnc12`?
mABHD4 FP: 32; ARNT-TACC3 inh: 65; SIAE inh: inactive; TCR-CD3 inh: 19; HTRA1 inh: 46; HTRA1 conf: inactive; BSA probe FL: inactive; TCR-CD3 inh conf: inactive; mABHD4 conf: 52

What do the screens show for `CO[C@H]1CN(C)C(=O)c2cc(NS(=O)(=O)c3cn(C)cn3)ccc2OC[C@H](C)N(Cc2cccc(F)c2)C[C@@H]1C`?
ARNT-TACC3 inh: inactive

How did C=CCn1c(SCC(=O)c2ccc(O)c(O)c2)nnc1-c1ccc(C)cc1 do in these assays?
mABHD4 FP: 34; ARNT-TACC3 inh: inactive; SIAE inh: inactive; TCR-CD3 inh: inactive; HTRA1 inh: 60; HTRA1 conf: 66; mABHD4 conf: inactive

What do the screens show for `O=C1c2cc(O)cc(O)c2C(=O)c2c1cc(O)c([C@@H](CO)CCO)c2O`?
mABHD4 FP: 56; ARNT-TACC3 inh: 46; SIAE inh: inactive; TCR-CD3 inh: inactive; HTRA1 inh: 39; HTRA1 conf: inactive; mABHD4 conf: 51

Results for C[C@@H]1CN([C@@H](C)CO)C(=O)c2cc(NC(=O)Cn3cnnn3)ccc2O[C@H]1CN(C)Cc1ccc(C(=O)O)cc1 ?
ARNT-TACC3 inh: inactive

How did CC(C)NC(=O)N(C)C[C@H]1Oc2c(NC(=O)Nc3ccccc3)cccc2C(=O)N([C@H](C)CO)C[C@H]1C do in these assays?
ARNT-TACC3 inh: inactive

Results for COCCCNc1c2c3c(cccc3[nH]c1=O)C(=O)c1ccccc1-2 ?
mABHD4 FP: 109; ARNT-TACC3 inh: inactive; SIAE inh: inactive; TCR-CD3 inh: 172; HTRA1 inh: 126; HTRA1 conf: 120; BSA probe FL: active; TCR-CD3 inh conf: 185; mABHD4 conf: 178

What do the screens show for `C[C@H](CO)N1C[C@H](C)[C@H](CN(C)C(=O)NC2CCCCC2)OCCCC[C@H](C)Oc2ccc(NC(=O)NC3CCCCC3)cc2C1=O`?
ARNT-TACC3 inh: inactive

What do the screens show for `O=C1c2ccccc2C(=O)c2c(Nc3ccc(CCO)cc3)ccc(O)c21`?
mABHD4 FP: 48; ARNT-TACC3 inh: inactive; SIAE inh: inactive; TCR-CD3 inh: inactive; HTRA1 inh: 53; HTRA1 conf: 81; mABHD4 conf: 75

Results for O=C(NCCc1ccccc1)C1COc2ccccc2O1 (stereo unspecified) ?
mABHD4 FP: inactive; ARNT-TACC3 inh: inactive; SIAE inh: inactive; TCR-CD3 inh: inactive; HTRA1 inh: inactive

What do the screens show for `C=CCn1c(SCC(=O)c2ccc(O)c(O)c2)nnc1-c1ccc(OC)cc1`?
mABHD4 FP: 38; ARNT-TACC3 inh: inactive; SIAE inh: inactive; TCR-CD3 inh: inactive; HTRA1 inh: 56; HTRA1 conf: 79; mABHD4 conf: inactive

Results for O=[N+]([O-])c1ccc(Cl)c2c1C1C=CCC1C(c1ccccn1)N2 (stereo unspecified) ?
mABHD4 FP: 43; ARNT-TACC3 inh: inactive; SIAE inh: inactive; TCR-CD3 inh: inactive; HTRA1 inh: 60; HTRA1 conf: 43; mABHD4 conf: 74

What do the screens show for `CCOC(=O)C(NC(=O)CC)(Nc1ccccc1)C(F)(F)F` (stereo unspecified)?
mABHD4 FP: inactive; ARNT-TACC3 inh: inactive; SIAE inh: inactive; TCR-CD3 inh: inactive; HTRA1 inh: inactive

What do the screens show for `Cc1ccc(N2NC(=O)/C(=C\c3cc4c(cc3[N+](=O)[O-])OCO4)C2=O)cc1C`?
mABHD4 FP: 47; ARNT-TACC3 inh: inactive; SIAE inh: inactive; TCR-CD3 inh: inactive; HTRA1 inh: 63; HTRA1 conf: 37; mABHD4 conf: 47

Results for COc1ccc(C(C)=O)c(OC(=O)c2ccc(OC)c(OC)c2)c1 ?
mABHD4 FP: inactive; ARNT-TACC3 inh: inactive; SIAE inh: inactive; TCR-CD3 inh: inactive; HTRA1 inh: inactive

What do the screens show for `Oc1ccc(/C=N/N(Cc2ccccc2)c2ccccc2)c(O)c1O`?
mABHD4 FP: 34; ARNT-TACC3 inh: inactive; SIAE inh: inactive; TCR-CD3 inh: inactive; HTRA1 inh: 68; HTRA1 conf: 55; mABHD4 conf: 46

Results for Cc1noc(C)c1S(=O)(=O)Nc1ccc2c(c1)C(=O)N([C@H](C)CO)C[C@H](C)[C@@H](CN(C)Cc1ccc(Oc3ccccc3)cc1)O2 ?
ARNT-TACC3 inh: inactive

What do the screens show for `NS(=O)(=O)c1ccc(N=Nc2c(O)c(C(=O)O)cc3ccccc23)cc1`?
mABHD4 FP: 49; ARNT-TACC3 inh: inactive; SIAE inh: inactive; TCR-CD3 inh: inactive; HTRA1 inh: 45; HTRA1 conf: inactive; mABHD4 conf: inactive

What do the screens show for `CC1CCN(S(=O)(=O)c2ccc(C(=O)Nc3nnc(-c4ccncc4)o3)cc2)CC1`?
mABHD4 FP: inactive; SIAE inh: inactive; TCR-CD3 inh: inactive; HTRA1 inh: inactive

Results for CCNC(=O)C[C@H]1CC[C@H]2[C@@H](COc3ccc(NC(=O)Nc4cccc(OC)c4)cc3C(=O)N2C)O1 ?
ARNT-TACC3 inh: inactive

What do the screens show for `CCOC(=O)c1c2c(n(Cc3ccccc3)c1C)C(=O)C(=O)c1ccccc1-2`?
mABHD4 FP: 39; ARNT-TACC3 inh: inactive; SIAE inh: inactive; TCR-CD3 inh: inactive; HTRA1 inh: 46; HTRA1 conf: 43; mABHD4 conf: 54

What do the screens show for `COc1ccc(-c2cnc3c(c2)C(=O)N([C@H](C)CO)C[C@H](C)[C@@H](CN(C)C)O3)cc1`?
ARNT-TACC3 inh: inactive

What do the screens show for `CCC(=Nc1ccc(N)cc1)C1=C(O)C(C(=O)OC)C(C)(C)CC1=O` (stereo unspecified)?
mABHD4 FP: 82; ARNT-TACC3 inh: inactive; SIAE inh: 25; TCR-CD3 inh: 68; HTRA1 inh: 53; HTRA1 conf: inactive; BSA probe FL: inactive; TCR-CD3 inh conf: inactive; mABHD4 conf: inactive

Results for Cc1cc(C)c2nc(NNC(=O)c3cc(=O)c4ccccc4o3)sc2c1 ?
mABHD4 FP: 40; ARNT-TACC3 inh: inactive; SIAE inh: inactive; TCR-CD3 inh: inactive; HTRA1 inh: 69; HTRA1 conf: 59; mABHD4 conf: 61

How did Cc1ccc(-c2ccc([C@@H]3[C@@H](CO)N4CCCCN(S(=O)(=O)c5cccc(C)c5)C[C@H]34)cc2)cc1 do in these assays?
ARNT-TACC3 inh: inactive

How did Oc1ccccc1CNc1cccc2cccnc12 do in these assays?
mABHD4 FP: 47; ARNT-TACC3 inh: inactive; SIAE inh: inactive; TCR-CD3 inh: inactive; HTRA1 inh: 39; HTRA1 conf: inactive; mABHD4 conf: inactive

Source: PubChem
